# Data as given in ChEMBL document CHEMBL2384964, “Dual-acting histone deacetylase-topoisomerase I inhibitors” (Bioorg Med Chem Lett, 2013).
# The source made the active and inactive calls. The rule behind the calls is not given here.
# Columns and labels:
# [1] = target: T1, Histone deacetylase 8 (Homo sapiens) (UniProt Q9BY41); experiment: Inhibition of HDAC8 in human HeLa cells using Fluor-de-Lys as substrate up to 10 uM after 15 mins by fluorescence assay; assay type: cell-based
# T1 sequence (whole entry): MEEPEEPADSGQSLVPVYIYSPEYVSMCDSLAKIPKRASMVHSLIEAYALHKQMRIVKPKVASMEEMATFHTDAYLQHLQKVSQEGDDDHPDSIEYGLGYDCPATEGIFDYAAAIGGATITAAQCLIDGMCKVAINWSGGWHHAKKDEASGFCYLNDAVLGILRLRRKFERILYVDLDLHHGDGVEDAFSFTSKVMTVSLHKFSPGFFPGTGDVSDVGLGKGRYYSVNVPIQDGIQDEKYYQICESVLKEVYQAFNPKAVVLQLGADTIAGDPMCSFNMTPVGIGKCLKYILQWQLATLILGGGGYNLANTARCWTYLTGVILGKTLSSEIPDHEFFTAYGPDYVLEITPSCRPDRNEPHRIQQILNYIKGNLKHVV
# Method in brief: (§1)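 Run by a contract testing laboratory, duplicate wells at each concentration; values reported with standard error.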
# [2] = target: Histone deacetylase; experiment: Inhibition of HDAC in human HeLa cells using Fluor-de-Lys as substrate after 15 mins by fluorescence assay; assay type: cell-based
# [3] = target: T2, Histone deacetylase 1 (Homo sapiens, UniProt Q13547); experiment: Inhibition of HDAC1 in human HeLa cells using Fluor-de-Lys as substrate after 15 mins by fluorescence assay; assay type: cell-based
# T2 sequence (Q13547 whole entry): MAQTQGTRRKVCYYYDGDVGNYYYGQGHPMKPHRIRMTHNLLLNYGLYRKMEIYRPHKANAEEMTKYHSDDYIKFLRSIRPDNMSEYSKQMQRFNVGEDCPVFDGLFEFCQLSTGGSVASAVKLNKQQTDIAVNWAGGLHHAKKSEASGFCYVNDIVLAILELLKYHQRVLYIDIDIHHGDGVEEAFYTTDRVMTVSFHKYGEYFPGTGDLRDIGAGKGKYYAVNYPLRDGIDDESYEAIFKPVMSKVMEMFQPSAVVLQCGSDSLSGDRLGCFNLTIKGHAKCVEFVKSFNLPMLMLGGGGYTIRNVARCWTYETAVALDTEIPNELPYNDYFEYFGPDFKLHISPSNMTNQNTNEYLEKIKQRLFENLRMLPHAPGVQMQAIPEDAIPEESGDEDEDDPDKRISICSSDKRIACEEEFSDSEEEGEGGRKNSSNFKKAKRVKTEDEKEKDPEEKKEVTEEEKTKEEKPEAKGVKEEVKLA
# [4] = target: T3, Protein deacetylase HDAC6 (Homo sapiens, UniProt Q9UBN7); experiment: Inhibition of HDAC6 in human HeLa cells using Fluor-de-Lys as substrate after 15 mins by fluorescence assay; assay type: cell-based
# T3 sequence (Q9UBN7 whole entry): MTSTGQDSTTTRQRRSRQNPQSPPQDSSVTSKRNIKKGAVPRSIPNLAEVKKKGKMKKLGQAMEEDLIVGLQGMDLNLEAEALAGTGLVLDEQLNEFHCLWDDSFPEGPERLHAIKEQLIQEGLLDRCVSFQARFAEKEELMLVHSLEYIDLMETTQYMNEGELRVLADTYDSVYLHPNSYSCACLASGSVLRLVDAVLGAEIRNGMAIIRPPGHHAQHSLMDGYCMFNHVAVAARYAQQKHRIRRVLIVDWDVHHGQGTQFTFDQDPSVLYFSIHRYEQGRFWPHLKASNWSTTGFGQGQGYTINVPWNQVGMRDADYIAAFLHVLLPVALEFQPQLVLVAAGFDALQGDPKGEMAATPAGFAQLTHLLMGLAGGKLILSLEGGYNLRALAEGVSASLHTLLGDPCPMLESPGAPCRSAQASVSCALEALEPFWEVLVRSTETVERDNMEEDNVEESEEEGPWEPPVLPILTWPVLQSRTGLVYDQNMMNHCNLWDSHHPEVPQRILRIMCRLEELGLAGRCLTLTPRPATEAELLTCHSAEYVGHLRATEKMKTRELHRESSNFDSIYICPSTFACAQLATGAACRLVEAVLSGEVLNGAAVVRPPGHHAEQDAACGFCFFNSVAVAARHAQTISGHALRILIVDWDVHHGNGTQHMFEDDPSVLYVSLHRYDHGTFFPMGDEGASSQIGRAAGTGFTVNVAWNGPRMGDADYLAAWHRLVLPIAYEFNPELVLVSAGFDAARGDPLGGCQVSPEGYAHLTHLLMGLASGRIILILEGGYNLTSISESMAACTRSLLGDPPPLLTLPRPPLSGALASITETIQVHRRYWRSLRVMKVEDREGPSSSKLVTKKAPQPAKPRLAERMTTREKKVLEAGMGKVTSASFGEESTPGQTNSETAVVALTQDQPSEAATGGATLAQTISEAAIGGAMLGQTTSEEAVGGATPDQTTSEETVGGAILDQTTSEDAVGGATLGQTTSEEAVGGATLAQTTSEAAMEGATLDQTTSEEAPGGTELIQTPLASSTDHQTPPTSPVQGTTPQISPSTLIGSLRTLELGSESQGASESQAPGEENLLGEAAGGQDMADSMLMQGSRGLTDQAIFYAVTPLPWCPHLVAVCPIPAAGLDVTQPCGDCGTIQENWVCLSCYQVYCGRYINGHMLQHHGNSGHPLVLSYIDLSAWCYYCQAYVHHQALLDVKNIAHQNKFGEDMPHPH
# [5] = tested on: DU-145; experiment: Cytotoxicity against human DU145 cells assessed as inhibition of cell viability after 72 hrs by MTS assay; assay type: functional, cell-based; conditions: DU-145, 72 h
# Method in brief: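 DU-145 prostate carcinoma cells exposed to compound for 72 h; viability read by MTS assay. IC50 values are means of two experiments, each run in triplicate.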
# [6] = target: T4, DNA topoisomerase 1 (Homo sapiens) (UniProt P11387); experiment: Inhibition of topoisomerase-1 (unknown origin) assessed as reduction of pBR322 plasmid DNA relaxation at 50 uM after 30 mins by agarose gel electrophoresis
# T4 sequence (whole entry): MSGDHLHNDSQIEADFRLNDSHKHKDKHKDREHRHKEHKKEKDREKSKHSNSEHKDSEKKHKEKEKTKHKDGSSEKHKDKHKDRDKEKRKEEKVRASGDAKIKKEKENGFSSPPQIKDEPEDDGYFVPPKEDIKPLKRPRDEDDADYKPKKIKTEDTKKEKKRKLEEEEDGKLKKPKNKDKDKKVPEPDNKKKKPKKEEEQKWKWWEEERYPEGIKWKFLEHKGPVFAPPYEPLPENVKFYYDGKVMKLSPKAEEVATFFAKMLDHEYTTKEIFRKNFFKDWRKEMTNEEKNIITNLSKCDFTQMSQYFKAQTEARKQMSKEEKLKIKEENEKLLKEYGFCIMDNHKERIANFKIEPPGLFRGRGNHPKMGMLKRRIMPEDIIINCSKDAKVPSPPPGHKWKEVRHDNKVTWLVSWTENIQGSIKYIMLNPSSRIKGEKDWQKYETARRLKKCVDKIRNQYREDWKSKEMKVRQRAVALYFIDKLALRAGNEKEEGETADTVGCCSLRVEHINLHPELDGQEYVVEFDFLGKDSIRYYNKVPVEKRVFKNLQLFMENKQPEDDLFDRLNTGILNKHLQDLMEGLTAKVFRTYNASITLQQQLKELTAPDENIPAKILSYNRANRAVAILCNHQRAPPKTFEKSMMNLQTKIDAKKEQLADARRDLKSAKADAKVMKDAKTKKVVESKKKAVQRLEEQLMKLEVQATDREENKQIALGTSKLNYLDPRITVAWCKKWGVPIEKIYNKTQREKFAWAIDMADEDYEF
# Method in brief: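 Supercoiled pBR322 plasmid incubated with Topo I, test agents at 50 μM, SN-38 as positive control. Reactions stopped with SDS, run on agarose gel, DNA stained with a nucleic acid dye; relaxation judged by band migration.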
# [7] = target: T5, Histone deacetylase 8 (Homo sapiens, UniProt Q9BY41); experiment: Inhibition of HDAC8 in human HeLa cells using Fluor-de-Lys as substrate after 15 mins by fluorescence assay; assay type: cell-based
# T5 sequence (Q9BY41 whole entry): T1 sequence (whole entry)
# [8] = target: T6, Histone deacetylase (Homo sapiens) (UniProt Q13547+O15379+Q9UBN7+Q92769+Q9UQL6+Q8WUI4+Q9BY41+Q96DB2+P56524+Q9UKV0+Q969S8); experiment: Inhibition of HDAC in human DU145 cells assessed as upregulation of p21waf1 expression after 24 hrs by Western blot analysis; assay type: cell-based; conditions: DU-145
# Method in brief: (§2)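 DU-145 cells treated for 24 h at 2.5 and 5.0 μM (SAHA, conjugates) or 0.1 and 0.5 μM (SN-38); lysates immunoblotted for p21waf1, with actin as loading control.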
# [9] = target: T6, Histone deacetylase (Homo sapiens); experiment: Inhibition of HDAC in human HeLa cells using Fluor-de-Lys as substrate up to 10 uM after 15 mins by fluorescence assay; assay type: cell-based
# Method in brief: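 Enzyme source is HeLa cell nuclear extract with a fluorogenic substrate; fluorescence read near 460 nm. Compound-only wells without enzyme give background (camptothecin emits at 434 nm), which is subtracted. Each value from three independent experiments.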
# [10] = target: T2, Histone deacetylase 1; experiment: Inhibition of HDAC1 in human HeLa cells using Fluor-de-Lys as substrate up to 10 uM after 15 mins by fluorescence assay; assay type: cell-based; method in brief: as §1
# [11] = target: T6, Histone deacetylase (Homo sapiens); experiment: Inhibition of HDAC in human DU145 cells assessed as upregulation of p21waf1 expression at 0.1 to 0.5 uM after 24 hrs by Western blot analysis; assay type: cell-based; conditions: DU-145; method in brief: as §2
Structure (SMILES),inhibition [1],IC50 [2],IC50 [3],IC50 [4],IC50 [5],Topo I inhibition (active/inactive) [6],IC50 [7],inhibition [8],inhibition [9],inhibition [10],inhibition [11]
CC[C@@]1(O)C(=O)OCc2c1cc1n(c2=O)Cc2cc3cc(OCc4cn(CCCCC(=O)NO)nn4)ccc3nc2-1,inactive,144.5 nM,116 nM,260 nM,2500 nM,Active,,,,,
CCc1c2c(nc3ccc(OCc4cn(CCCCCCCC(=O)NO)nn4)cc13)-c1cc3c(c(=O)n1C2)COC(=O)[C@]3(O)CC,,212.3 nM,369 nM,75 nM,3510 nM,Active,2600 nM,,,,
CC[C@@]1(O)C(=O)OCc2c1cc1n(c2=O)Cc2cc3cc(OCc4cn(CCCCCC(=O)NO)nn4)ccc3nc2-1,,112.2 nM,,,1950 nM,Active,,Dose-dependent effect,,,
CCc1c2c(nc3ccc(OCc4cn(CCCCCCC(=O)NO)nn4)cc13)-c1cc3c(c(=O)n1C2)COC(=O)[C@]3(O)CC,inactive,64.65 nM,50 nM,36 nM,3110 nM,Active,,,,,
CCc1c2c(nc3ccc(OCc4cn(CCCC(=O)NO)nn4)cc13)-c1cc3c(c(=O)n1C2)COC(=O)[C@]3(O)CC,,,,85 nM,6270 nM,Active,1730 nM,,inactive,inactive,
CCc1c2c(nc3ccc(OCc4cn(CCCCC(=O)NO)nn4)cc13)-c1cc3c(c(=O)n1C2)COC(=O)[C@]3(O)CC,,155.4 nM,,,4250 nM,Active,,,,,
CCc1c2c(nc3ccc(OCc4cn(CCCCCC(=O)NO)nn4)cc13)-c1cc3c(c(=O)n1C2)COC(=O)[C@]3(O)CC,inactive,120.7 nM,129 nM,42 nM,2050 nM,Active,,Dose-dependent effect,,,
CC[C@@]1(O)C(=O)OCc2c1cc1n(c2=O)Cc2cc3cc(OCc4cn(CCCCCCC(=O)NO)nn4)ccc3nc2-1,,56.2 nM,37 nM,81 nM,2030 nM,Active,1050 nM,,,,
CCc1c2c(nc3ccc(O)cc13)-c1cc3c(c(=O)n1C2)COC(=O)[C@]3(O)CC [7-ETHYL-10-HYDROXYCAMPTOTHECIN],,,,,110 nM,,,,inactive,,Active
